Measured values published in ChEMBL document CHEMBL4431328, “Development of a Single-Chain Peptide Agonist of the Relaxin-3 Receptor Using Hydrocarbon Stapling” (J Med Chem, 2016).
Activity calls are given as the source filed them. No cut-off for these calls is given here. Where a SMILES comes first, the peptide text is derived from it. Bridges are numbered along the chain shown (N, C = ends). [ ]: non-standard residue; d: D form. S5 = C=CCCC[C@](C)(N)C(=O)O

Legend:
[1] = biological target: T1, Relaxin receptor 1 (Homo sapiens) (UniProt Q9HBX9); assay: Agonist activity at RXFP1 receptor (unknown origin) expressed in HEK-293T cells cotransfected with beta-galactosidase assessed as cAMP activation at 10 uM by beta-galactosidase reporter gene assay; assay type: functional, cell-based
T1 sequence (whole entry): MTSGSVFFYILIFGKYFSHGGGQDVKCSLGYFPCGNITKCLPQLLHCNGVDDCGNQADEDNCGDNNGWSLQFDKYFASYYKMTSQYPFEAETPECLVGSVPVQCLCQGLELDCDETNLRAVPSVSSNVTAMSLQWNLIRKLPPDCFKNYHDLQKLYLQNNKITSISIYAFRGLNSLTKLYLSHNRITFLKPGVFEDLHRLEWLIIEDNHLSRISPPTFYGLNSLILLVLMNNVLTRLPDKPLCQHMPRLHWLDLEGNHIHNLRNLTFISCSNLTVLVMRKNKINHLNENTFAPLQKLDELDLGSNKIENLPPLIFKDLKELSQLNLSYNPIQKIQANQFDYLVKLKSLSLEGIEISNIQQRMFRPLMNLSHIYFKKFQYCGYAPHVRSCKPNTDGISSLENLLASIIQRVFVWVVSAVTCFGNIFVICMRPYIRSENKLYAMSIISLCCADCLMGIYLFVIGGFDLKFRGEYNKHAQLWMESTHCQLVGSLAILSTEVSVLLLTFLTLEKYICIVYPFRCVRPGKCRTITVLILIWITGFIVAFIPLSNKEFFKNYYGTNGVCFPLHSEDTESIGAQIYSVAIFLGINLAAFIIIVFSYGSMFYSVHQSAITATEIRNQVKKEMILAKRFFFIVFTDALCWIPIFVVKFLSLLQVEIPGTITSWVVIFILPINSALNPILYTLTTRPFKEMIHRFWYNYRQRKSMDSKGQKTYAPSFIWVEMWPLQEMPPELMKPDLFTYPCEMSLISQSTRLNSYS
Procedure, shortened: (§1)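 Tested for RXFP1 activation at concentrations up to 10 µM, alongside the […] as a reference.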

Relaxin receptor 1 = biological target: T2, Relaxin receptor 1 (Homo sapiens, UniProt Q9HBX9); assay: (§2) Agonist activity at RXFP1 receptor (unknown origin) expressed in HEK-293T cells cotransfected with beta-galactosidase assessed as cAMP activation by beta-galactosidase reporter gene assay; assay type: functional, cell-based; procedure, shortened: as §1
T2 sequence (Q9HBX9 whole entry): T1 sequence (whole entry)

Relaxin-3 receptor 1 [2] = biological target: T3, Relaxin-3 receptor 1 (Homo sapiens, UniProt Q9NSD7); assay: Displacement of Eu-H3/15 from human RXFP3 receptor expressed in CHOK1 cells by time-resolved fluorescent whole cell binding assay; assay type: cell-based
T3 sequence (Q9NSD7 whole entry): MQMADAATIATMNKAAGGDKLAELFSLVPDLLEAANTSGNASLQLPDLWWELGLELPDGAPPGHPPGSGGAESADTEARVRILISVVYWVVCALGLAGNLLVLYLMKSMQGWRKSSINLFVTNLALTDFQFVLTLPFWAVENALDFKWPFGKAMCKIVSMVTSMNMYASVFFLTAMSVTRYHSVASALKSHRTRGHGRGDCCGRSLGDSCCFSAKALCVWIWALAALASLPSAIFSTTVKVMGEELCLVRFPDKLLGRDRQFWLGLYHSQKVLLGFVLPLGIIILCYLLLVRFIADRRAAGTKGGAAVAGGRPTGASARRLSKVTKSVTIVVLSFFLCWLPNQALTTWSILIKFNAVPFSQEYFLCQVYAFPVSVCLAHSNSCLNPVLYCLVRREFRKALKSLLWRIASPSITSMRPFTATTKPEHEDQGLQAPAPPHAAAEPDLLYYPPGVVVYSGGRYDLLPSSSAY

Relaxin-3 receptor 2 [3] = biological target: T4, Relaxin-3 receptor 2 (Homo sapiens, UniProt Q8TDU9); assay: Displacement of Eu-INSL5 from human RXFP4 receptor expressed in CHOK1 cells by time-resolved fluorescent whole cell binding assay; assay type: cell-based
T4 sequence (Q8TDU9 whole entry): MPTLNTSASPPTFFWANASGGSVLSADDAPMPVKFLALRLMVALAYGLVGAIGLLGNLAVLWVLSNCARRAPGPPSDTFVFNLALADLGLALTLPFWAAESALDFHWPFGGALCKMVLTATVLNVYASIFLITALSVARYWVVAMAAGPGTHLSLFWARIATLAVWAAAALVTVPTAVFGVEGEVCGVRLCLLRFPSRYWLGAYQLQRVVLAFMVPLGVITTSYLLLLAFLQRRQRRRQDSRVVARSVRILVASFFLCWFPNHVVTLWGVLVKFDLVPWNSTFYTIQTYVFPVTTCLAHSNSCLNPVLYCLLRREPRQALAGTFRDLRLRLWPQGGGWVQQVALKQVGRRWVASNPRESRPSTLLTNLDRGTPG

Relaxin-3 receptor 2 [4] = biological target: T4, Relaxin-3 receptor 2; assay: Agonist activity at human RXFP4 receptor expressed in CHOK1 cells cotransfected with beta-galactosidase assessed as inhibition of forskolin-stimulated cAMP by beta-galactosidase reporter gene assay; assay type: functional, cell-based
Relaxin-3 receptor 1 [5] = biological target: T3, Relaxin-3 receptor 1; assay: Agonist activity at human RXFP3 receptor expressed in CHOK1 cells cotransfected with beta-galactosidase assessed as inhibition of forskolin-stimulated cAMP by beta-galactosidase reporter gene assay; assay type: functional, cell-based
[6] = biological target: T1, Relaxin receptor 1 (Homo sapiens); assay: as §2; assay type: functional, cell-based; procedure, shortened: as §1
Rattus norvegicus [7] = assay: Induction of water intake in satiated Sprague-Dawley rat at 1 nmol, icv during early light phase measured after 1 hr post dose; assay type: functional, organism-based
Relaxin-3 receptor 1 [8] = biological target: T3, Relaxin-3 receptor 1; assay: Agonist activity at human RXFP3 receptor expressed in CHOK1 cells assessed as ERK1/2 phosphorylation incubated for 5 mins by alphascreen surefire assay; assay type: cell-based
[9] = Toxicity in satiated Sprague-Dawley rat assessed as behavioral changes at 1 nmol, icv during early light phase measured after 1 hr post dose under home cage condition; settings: in vivo, icv_or_intrathecal
Rattus norvegicus [10] = assay: Induction of food intake in satiated Sprague-Dawley rat at 1 nmol, icv during early light phase measured after 1 hr post dose; assay type: functional, organism-based

Structure (SMILES) | Activity [1] | EC50 (Relaxin receptor 1) [nM] | Ki (Relaxin-3 receptor 1 [2]) [nM] | Ki (Relaxin-3 receptor 2 [3]) [nM] | EC50 (Relaxin-3 receptor 2 [4]) [nM] | EC50 (Relaxin-3 receptor 1 [5]) [nM] | pEC50 [6] | Activity (Rattus norvegicus [7]) | EC50 (Relaxin-3 receptor 1 [8]) [nM] | Activity [9] | Activity (Rattus norvegicus [10])
CC[C@H](C)[C@@H]1NC(=O)[C@H](Cc2ccccc2)NC(=O)[C@@](C)(NC(=O)[C@H](CCCNC(=N)N)NC(=O)CNC(=O)[C@H](CO)NC(=O)[C@H](CC(C)C)NC(=O)[C@H](CCCNC(=N)N)NC(C)=O)CCC/C=C/CCC[C@@](C)(C(=O)N[C@H](C(=O)N[C@H](C(=O)N[C@@H](Cc2ccccc2)C(=O)N[C@H](C(=O)N[C@@H](CO)C(=O)NCC(=O)NCC(=O)N[C@@H](CO)C(=O)N[C@@H](CCCNC(=N)N)C(=O)N[C@@H](Cc2c[nH]c3ccccc23)C(=O)O)[C@@H](C)O)[C@@H](C)CC)C(C)C)NC(=O)[C@H](CCCNC(=N)N)NC1=O (Ac-RLSGR[S5]FIR[S5]VIFTSGGSRW-OH; staple (E) 6-10) | inactive | > 10000 | 107 | 123 | 120 | 5.25 |  |  |  |  | 
CC[C@H](C)[C@H](NC(=O)[C@H](Cc1ccccc1)NC(=O)[C@H](CCC(=O)O)NC(=O)[C@H](CCCNC(=N)N)NC(=O)CNC(=O)[C@H](CO)NC(C)=O)C(=O)N[C@@H](CCCNC(=N)N)C(=O)N[C@@H](CCCCN)C(=O)N[C@H](C(=O)N[C@H](C(=O)N[C@@H](Cc1ccccc1)C(=O)N[C@H](C(=O)N[C@@H](CO)C(=O)NCC(=O)NCC(=O)N[C@@H](CO)C(=O)N[C@@H](CCCNC(=N)N)C(=O)N[C@@H](Cc1c[nH]c2ccccc12)C(=O)O)[C@@H](C)O)[C@@H](C)CC)C(C)C (Ac-SGREFIRKVIFTSGGSRW-OH) | inactive | > 10000 |  | > 10000 | 5890 | 4570 |  |  |  |  | 
CC[C@H](C)[C@@H]1NC(=O)[C@H](Cc2ccccc2)NC(=O)[C@@](C)(NC(=O)[C@H](CCCNC(=N)N)NC(=O)CNC(=O)[C@H](CO)NC(C)=O)CCC/C=C/CCC[C@@](C)(C(=O)N[C@H](C(=O)N[C@H](C(=O)N[C@@H](Cc2ccccc2)C(=O)N[C@H](C(=O)N[C@@H](CO)C(=O)NCC(=O)NCC(=O)N[C@@H](CO)C(=O)N[C@@H](CCCNC(=N)N)C(=O)N[C@@H](Cc2c[nH]c3ccccc23)C(=O)O)[C@@H](C)O)[C@@H](C)CC)C(C)C)NC(=O)[C@H](CCCNC(=N)N)NC1=O (Ac-SGR[S5]FIR[S5]VIFTSGGSRW-OH; staple (E) 4-8) | inactive |  | 275 | 316 | 112 | 3.31 | inactive | inactive | 0.12 | Non-Toxic | Active
CC[C@H](C)[C@H](NC(=O)[C@H](Cc1ccccc1)NC(=O)[C@H](CCC(=O)O)NC(=O)[C@H](CCCNC(=N)N)NC(=O)CNC(=O)[C@H](CO)NC(C)=O)C(=O)N[C@@H](CCCNC(=N)N)C(=O)N[C@@H](C)C(=O)N[C@H](C(=O)N[C@H](C(=O)N[C@@H](Cc1ccccc1)C(=O)N[C@H](C(=O)N[C@@H](CO)C(=O)NCC(=O)NCC(=O)N[C@@H](CO)C(=O)N[C@@H](CCCNC(=N)N)C(=O)N[C@@H](Cc1c[nH]c2ccccc12)C(=O)O)[C@@H](C)O)[C@@H](C)CC)C(C)C (Ac-SGREFIRAVIFTSGGSRW-OH) | inactive | > 10000 |  | > 10000 | 2690 | 8710 |  |  |  |  | 
